Activity calls are given as the source filed them. The rule behind the calls is not given here.
Target: NAD-dependent protein deacylase sirtuin-6 (Homo sapiens, UniProt Q8N6T7)
Assay: […] in human PANC1 cells assessed as reduction in Lin28b expression levels at 25 uM incubated for 72 hrs by Western blot analysis
Type: cell-based
Settings: PANC-1
Summary of the method: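 Cells incubated 72 h with various compound concentrations; whole-cell RIPA lysates with protease inhibitors, BCA-normalised, separated on 12% SDS-PAGE, transferred to PVDF, blocked in 5% milk or BSA. Probed 10 h at 4 °C with antibodies to SIRT6, acetyl-H3K9/K18/K56, total H3, Lin28b, Myc, IGF2BP3, β-actin; HRP secondary, chemiluminescent detection.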

Sequence of NAD-dependent protein deacylase sirtuin-6 (Q8N6T7 whole entry): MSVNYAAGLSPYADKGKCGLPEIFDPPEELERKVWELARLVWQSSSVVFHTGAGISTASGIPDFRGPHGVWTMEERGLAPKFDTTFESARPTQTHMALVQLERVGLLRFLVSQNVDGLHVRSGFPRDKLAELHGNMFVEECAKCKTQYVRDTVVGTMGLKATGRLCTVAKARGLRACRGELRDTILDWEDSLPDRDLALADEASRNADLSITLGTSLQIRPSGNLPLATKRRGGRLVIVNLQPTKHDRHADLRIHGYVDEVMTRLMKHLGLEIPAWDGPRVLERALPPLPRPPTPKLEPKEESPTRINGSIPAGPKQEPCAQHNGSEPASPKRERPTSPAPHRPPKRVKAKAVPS

Compound: O=C(NC(c1ccccc1)c1ccccc1)c1cc(-c2cc3ccccc3o2)nc2ccccc12
- inhibition: Active
